According to publication PMC3783524 (ACS chemical biology, 2013):
Several values for one entry are separate records, joined by “and”; a condition that tells them apart may be missing. Identical values can stand only once.

Key:
DnaK-GrpE [1] = target: T1, DnaK-GrpE (Escherichia coli, UniProt P0A6Y8); experiment: GrpE-stimulated ATPase activity of DnaK; format: biochemical; conditions: for Inhibition of the DnaK-GrpE combination (ATPase): result in words
Procedure, shortened: (§1)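 Purified E. coli DnaK, DnaJ and GrpE (His-tagged, tag removed by TEV) and the synthetic NRLLLTG peptide. DnaK at 0.6 μM unless noted, with co-chaperone at stated levels, in 100 mM Tris-HCl, 20 mM KCl, 6 mM MgCl2, pH 7.4. Test compound added from DMSO stock. Phosphate release read by malachite green adaptation (absorbance 620 nm). Michaelis-Menten fit. Triplicates, three independent experiments.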

Solubility = format: physicochemical; conditions: result in words
DnaK-DnaJ [2] = target: T2, DnaK-DnaJ (Escherichia coli, UniProt P0A6Y8); experiment: DnaJ-stimulated ATPase activity of DnaK; format: biochemical; conditions: result in words
Procedure, shortened: as §1

DnaK [3] = target: T3, DnaK (Escherichia coli, UniProt P0A6Y8); experiment: Intrinsic ATPase activity of DnaK alone; format: biochemical; conditions: result in words
Procedure, shortened: as §1

DnaK-peptide = DnaK-peptide (Escherichia coli, UniProt P0A6Y8); experiment: Peptide substrate; format: biochemical; conditions: NRLLLTG peptide; result in words
Procedure, shortened: as §1

DnaK [4] = target: T3, DnaK; experiment: Fluorescence polarization, binding of FITC-HLA peptide to DnaK; conditions: FP assay; result in words
DnaK [5] = target: T3, DnaK; experiment: Fluorescence polarization, binding of FAM-ATP to DnaK; conditions: for Competition with FAM-ATP for binding to DnaK: FP assay, result in words
DnaK-GrpE [6] = target: T1, DnaK-GrpE; experiment: Fluorescence-quenching assay, physical interaction between DnaK and GrpE; format: binding; conditions: result in words
DnaJ = DnaJ (Escherichia coli, UniProt P08622); experiment: Isothermal calorimetry, binding to DnaJ
GrpE = GrpE (Escherichia coli, UniProt P09372); experiment: Isothermal calorimetry, binding to GrpE
DnaK R56A = DnaK R56A (Escherichia coli, UniProt P0A6Y8, R56A); experiment: GrpE-stimulation of DnaK mutant R56A, ATPase assay; format: biochemical; conditions: result in words
DnaK M89A = DnaK M89A (Escherichia coli, UniProt P0A6Y8, M89A); experiment: GrpE-stimulation of DnaK mutant M89A, ATPase assay; format: biochemical; conditions: result in words
DnaK D233A = DnaK D233A (Escherichia coli, UniProt P0A6Y8, D233A); experiment: GrpE-stimulation of DnaK control mutant D233A, ATPase assay; format: biochemical; conditions: identical to wild type
DnaK [7] = target: T3, DnaK; experiment: Intrinsic tryptophan fluorescence of DnaK; format: binding
Procedure, shortened: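 DnaK (5 μM) held in 25 mM HEPES, 10 mM KCl, 5 mM MgCl2, pH 7.5, with 1 mM ADP or ATP and test compound (e.g. 25 or 100 μM). Incubated 30 min at 37 °C in the dark. Excitation 290 nm; emission scanned 300–450 nm or read at 340 nm. Langmuir fit. Triplicate, three independent experiments.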

DnaK-DnaJ [8] = target: T2, DnaK-DnaJ; experiment: Fluorescence-quenching assay, binding of labeled DnaJ to DnaK; conditions: not statistically significant (p = 0.07)
[9] = DnaK 5 μM, 25 μM or 100 μM compound

T2 sequence (P0A6Y8 whole entry): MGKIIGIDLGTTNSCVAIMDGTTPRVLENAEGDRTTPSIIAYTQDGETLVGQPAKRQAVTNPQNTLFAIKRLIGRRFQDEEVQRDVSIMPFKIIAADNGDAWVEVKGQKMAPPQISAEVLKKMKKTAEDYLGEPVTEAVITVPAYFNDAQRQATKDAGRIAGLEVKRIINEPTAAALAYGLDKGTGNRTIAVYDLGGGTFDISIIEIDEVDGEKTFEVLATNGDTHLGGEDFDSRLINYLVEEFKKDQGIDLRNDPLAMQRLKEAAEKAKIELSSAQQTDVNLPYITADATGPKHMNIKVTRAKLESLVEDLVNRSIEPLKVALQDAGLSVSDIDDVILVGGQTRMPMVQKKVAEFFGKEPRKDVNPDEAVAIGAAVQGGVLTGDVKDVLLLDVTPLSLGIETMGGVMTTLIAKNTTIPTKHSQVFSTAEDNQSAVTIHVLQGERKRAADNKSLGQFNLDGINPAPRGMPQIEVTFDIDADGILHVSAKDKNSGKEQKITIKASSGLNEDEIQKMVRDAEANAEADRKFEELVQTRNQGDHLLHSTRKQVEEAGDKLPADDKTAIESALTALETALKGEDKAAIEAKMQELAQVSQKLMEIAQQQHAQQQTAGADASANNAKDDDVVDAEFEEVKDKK
T3 sequence (P0A6Y8 whole entry): as above
T1 sequence (P09372 whole entry): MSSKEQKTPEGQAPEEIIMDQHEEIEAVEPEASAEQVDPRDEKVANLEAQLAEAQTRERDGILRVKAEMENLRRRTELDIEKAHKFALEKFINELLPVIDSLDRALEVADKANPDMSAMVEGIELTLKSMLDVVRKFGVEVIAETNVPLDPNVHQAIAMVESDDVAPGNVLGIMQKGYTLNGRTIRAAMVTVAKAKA
T1 sequence (P0A6Y8 whole entry): as the sequence (P0A6Y8 whole entry) above
DnaK-peptide, sequence (P0A6Y8 whole entry): as above
DnaK D233A, sequence (P0A6Y8 whole entry D233A): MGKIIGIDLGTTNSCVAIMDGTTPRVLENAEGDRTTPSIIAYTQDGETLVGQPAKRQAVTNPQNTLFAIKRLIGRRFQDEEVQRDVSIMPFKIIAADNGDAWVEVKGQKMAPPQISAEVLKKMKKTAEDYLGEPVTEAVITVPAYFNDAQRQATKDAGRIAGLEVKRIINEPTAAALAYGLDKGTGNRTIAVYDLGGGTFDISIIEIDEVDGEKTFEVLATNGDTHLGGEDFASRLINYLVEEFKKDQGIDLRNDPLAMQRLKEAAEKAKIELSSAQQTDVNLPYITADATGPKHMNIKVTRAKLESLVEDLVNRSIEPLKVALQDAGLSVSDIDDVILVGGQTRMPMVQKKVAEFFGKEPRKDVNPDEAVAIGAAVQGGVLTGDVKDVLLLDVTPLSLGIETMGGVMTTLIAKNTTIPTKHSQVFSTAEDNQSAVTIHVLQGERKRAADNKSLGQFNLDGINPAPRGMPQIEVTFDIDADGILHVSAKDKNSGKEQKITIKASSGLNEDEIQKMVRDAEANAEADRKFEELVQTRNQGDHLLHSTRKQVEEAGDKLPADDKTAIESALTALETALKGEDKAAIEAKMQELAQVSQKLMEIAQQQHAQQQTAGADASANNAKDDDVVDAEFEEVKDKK
DnaK D233A, sequence (P09372 whole entry, further chain): as the sequence (P09372 whole entry) above
DnaJ, sequence (P08622 whole entry): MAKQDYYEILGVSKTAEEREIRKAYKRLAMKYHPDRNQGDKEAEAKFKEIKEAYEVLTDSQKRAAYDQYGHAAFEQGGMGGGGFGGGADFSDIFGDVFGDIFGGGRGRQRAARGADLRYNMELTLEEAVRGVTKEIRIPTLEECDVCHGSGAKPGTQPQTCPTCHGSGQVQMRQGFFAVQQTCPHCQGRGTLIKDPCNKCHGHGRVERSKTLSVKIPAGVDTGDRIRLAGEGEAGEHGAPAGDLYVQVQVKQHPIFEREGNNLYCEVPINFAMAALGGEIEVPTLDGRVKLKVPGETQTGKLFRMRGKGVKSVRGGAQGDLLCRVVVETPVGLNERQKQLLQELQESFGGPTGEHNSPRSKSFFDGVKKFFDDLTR
DnaK R56A, sequence (P0A6Y8 whole entry R56A): as the sequence (P0A6Y8 whole entry D233A) above, with R56A, A233D counted along it
DnaK R56A, sequence (P09372 whole entry, further chain): as the sequence (P09372 whole entry) above
DnaK M89A, sequence (P09372 whole entry): as above
DnaK M89A, sequence (P0A6Y8 whole entry M89A): as the sequence (P0A6Y8 whole entry D233A) above, with M89A, A233D counted along it
GrpE, sequence (P09372 whole entry): as the sequence (P09372 whole entry) above

**Q.** What does the source list for `CC(=O)O[C@H]1C[C@@H]2CC[C@@H]3[C@H](CC[C@@]4(C)[C@H]3C[C@H]([N+]3(C)CCCCC3)[C@@H]4OC(C)=O)[C@@]2(C)C[C@@H]1[N+]1(C)CCCCC1` [PaBr, pancuronium bromide]?
**A.** Inhibition of the DnaK-GrpE combination (ATPase) (DnaK-GrpE [1]): only inhibitors of the DnaK-GrpE combination; Solubility (Solubility): weakly soluble

**Q.** With `CCCc1nc2c(C)cc(-c3nc4ccccc4n3C)cc2n1Cc1ccc(-c2ccccc2C(=O)O)cc1` [Tel, telmisartan] as the compound, how does the “Inhibition of the DnaK-DnaJ combination (ATPase)” value (DnaK-DnaJ [2]) read?
**A.** little activity

**Q.** What about the “Inhibition of the DnaK-GrpE combination (ATPase)” value (DnaK-GrpE [1]) of the same compound?
**A.** only inhibitors of the DnaK-GrpE combination

**Q.** What about the “Fold increase in Km of GrpE stimulation, wild type DnaK” value (DnaK-GrpE [1]; wild type DnaK) of the same compound?
**A.** ~ 1.5 fold

**Q.** And the “Activity against DnaK alone (intrinsic ATPase)” value (DnaK [3])?
**A.** little activity

**Q.** And the “Activity against DnaK-peptide substrate combination (ATPase)” value (DnaK-peptide)?
**A.** little activity

**Q.** And the “Effect on apparent affinity of DnaK for FITC-HLA” value (DnaK [4])?
**A.** no effect

**Q.** And the “Competition with FAM-ATP for binding to DnaK” value (DnaK [5])?
**A.** interfered with binding

**Q.** What about the “Effect on FAM-ATP binding, fold” value (DnaK [5]; reduced nucleotide affinity) of the same compound?
**A.** 2 fold

**Q.** And the “Effect on physical interaction between DnaK and GrpE” value (DnaK-GrpE [6])?
**A.** no effect

**Q.** And the Kd (DnaJ)?
**A.** > 100 µM

**Q.** What about the Kd (GrpE) of the same compound?
**A.** > 100 µM

**Q.** And the “Ability to block GrpE-stimulation of DnaK R56A” value (DnaK R56A)?
**A.** resistant

**Q.** What about the “Ability to block GrpE-stimulation of DnaK M89A” value (DnaK M89A) of the same compound?
**A.** resistant

**Q.** What about the “Fold increase in Km of GrpE stimulation, DnaK D233A” value (DnaK D233A) of the same compound?
**A.** ~ 1.5 fold

**Q.** For `O=c1c(O)c(-c2cc(O)c(O)c(O)c2)oc2cc(O)cc(O)c12` [Myr, myricetin], which “Inhibition of the DnaK-DnaJ combination (ATPase)” value (DnaK-DnaJ [2]) is on record?
**A.** only inhibitors of the DnaK-DnaJ combination

**Q.** Which “Inhibition of the DnaK-DnaJ combination (ATPase)” value (DnaK-DnaJ [2]) does the source give for `COc1cc(C(=O)NS(=O)(=O)c2ccccc2C)ccc1Cc1cn(C)c2ccc(NC(=O)OC3CCCC3)cc12` [Zaf, zafirlukast] here?
**A.** only inhibitors of the DnaK-DnaJ combination

**Q.** What about the IC50 (DnaK-GrpE [1]) of the same compound?
**A.** > 200 µM

**Q.** What about the “Inhibition of the DnaK-GrpE combination (ATPase)” value (DnaK-GrpE [1]) of the same compound?
**A.** weak or no activity

**Q.** And the “Activity against DnaK alone (intrinsic ATPase)” value (DnaK [3])?
**A.** weak or no activity

**Q.** What about the “Activity against DnaK-peptide substrate combination (ATPase)” value (DnaK-peptide) of the same compound?
**A.** has activity

**Q.** What about the Kd (DnaK [7]; Apparent affinity KD for ATP-bound DnaK, ATP-bound DnaK) of the same compound?
**A.** > 100 µM

**Q.** And the Kd (DnaK [7]; Apparent affinity KD for DnaK in the presence of ADP, ADP 1 mM)?
**A.** 52 ± 12 µM

**Q.** And the “Decrease of tryptophan fluorescence intensity at 342 nm” value (DnaK [7]; [9])?
**A.** ~ 25%

**Q.** And the “Shift of tryptophan fluorescence peak” value (DnaK [7]; [9])?
**A.** ~ 2 nm

**Q.** And the “Effect on Trp fluorescence in the ATP-bound states” value (DnaK [7]; p = 0.06, result in words)?
**A.** no effect

**Q.** What about the “Effect on apparent affinity of DnaK for FITC-HLA” value (DnaK [4]) of the same compound?
**A.** enhanced the apparent affinity

**Q.** What about the “Competition with FAM-ATP for binding to DnaK” value (DnaK [5]) of the same compound?
**A.** unable to compete

**Q.** And the “Weakening of binding of DnaJ to DnaK, fold” value (DnaK-DnaJ [8])?
**A.** ~ 1.8 fold and ~ 2 fold
